The source made the active and inactive calls.
What was measured:
Paracentrotus lividus [1] = assay: Induction of microtubule destabilization activity in sea urchin free-swimming blastulae assessed as embryo spinning measured after 0.25 to 20 hrs; conditions: Blastula
Outline: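 Free-swimming blastulae just after hatching (8–10 h post-fertilisation) were cultured in filtered seawater at room temperature. They were treated with 2-fold decreasing concentrations (DMSO stock diluted 10-fold in EtOH; final DMSO ≤0.05%, EtOH ≤1%). Spinning and lack of forward movement were observed by light microscopy after 15 min to 20 h. The value is the effective threshold concentration, from duplicate measurements.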

Paracentrotus lividus [2] = assay: Induction of microtubule destabilization in sea urchin embryo assessed as cleavage alteration exposed 8 to 20 mins after fertilization and 45 to 55 mins before first mitotic cycle completion measured 2.5 to 5.5 hrs after fertilization
Outline: (§1)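 Gametes were obtained by intracoelomic injection of 0.5 M KCl, and eggs were fertilised in filtered seawater. Embryos were cultured at room temperature with paddle agitation (60 rpm), as a monolayer at up to 2000 embryos/mL. Eggs were exposed 8–20 min post-fertilisation to 2-fold decreasing concentrations (10 mM DMSO stock diluted 10-fold in EtOH). Cleavage was scored microscopically at 2.5–5.5 h. The read-out was the threshold concentration, in duplicate.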

Paracentrotus lividus [3] = assay: Induction of microtubule destabilization in sea urchin embryo assessed as cleavage arrest exposed for 8 to 20 mins after fertilization and 45 to 55 mins before first mitotic cycle completion measured 2.5 to 5.5 hrs after fertilization; outline: as §1
[4] = Growth inhibition of human NCI60 cells at 10 uM incubated for 48 hrs by sulforhodamine B assay relative to control; type: functional; conditions: NCI60, 48 h, read-out: GI
Outline: (§2)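 NCI Developmental Therapeutics Program panel of sixty human tumour cell lines. Compounds were screened first at a single 10 μM dose (percent growth inhibition), and dose-response curves were run for active ligands. GI50 is the concentration giving 50% growth inhibition, reported as the mean across the 60 lines.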

Paracentrotus lividus [5] = assay: Induction of microtubule destabilization in sea urchin embryo assessed as developmental retardation at later stages of development
Paracentrotus lividus [6] = assay: Induction of microtubule destabilization in sea urchin embryo assessed as alteration at later stages of development
Paracentrotus lividus [7] = assay: Induction of microtubule destabilization in sea urchin embryo assessed as formation of tuberculate eggs for 8 to 20 mins after fertilization and 45 to 55 mins before first mitotic cycle completion measured 2.5 to 5.5 hrs after fertilization
Outline: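 Sea urchin gametes were obtained by intracoelomic 0.5 M KCl injection, and embryos were cultured in filtered seawater at room temperature at up to 2000 embryos/mL. Fertilised eggs were exposed to 2-fold decreasing concentrations from 10 mM DMSO stocks diluted 10-fold in 96% EtOH. Final DMSO was kept ≤0.05% and EtOH ≤1%. Microscopic scoring gave the EC, the threshold causing 100% cleavage alteration, in duplicate.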

[8] = Toxicity in sea urchin embryo assessed as induction of embryo disintegration at early pluteus stage; conditions: paracentrotus lividus
[9] = Toxicity in sea urchin embryo assessed as induction of embryo death at early pluteus stage; conditions: paracentrotus lividus
[10] = Growth inhibition of human NCI60 cells incubated for 48 hrs by sulforhodamine B assay; type: functional; conditions: NCI60, 48 h; outline: as §2

Compound | EC (Paracentrotus lividus [1]) [µM] | EC (Paracentrotus lividus [2]) [µM] | EC (Paracentrotus lividus [3]) [µM] | inhibition of growth at 10 µM [4] [%] | Activity (Paracentrotus lividus [5]) | Activity (Paracentrotus lividus [6]) | Activity (Paracentrotus lividus [7]) | Activity [8] | Activity [9] | GI50 [10] [µM]
Nc1c(C(=O)c2ccc(Br)cc2)sc2ncccc12 | > 4 | 1 | > 4 |  |  |  |  |  |  | 
Nc1c(C(=O)c2ccccc2)sc2nc3c(cc12)CCCC3 | 0.5 | 0.02 | 0.2 |  |  |  |  |  |  | 
COc1ccc(C(=O)c2sc3nc(C)cc(C)c3c2N)cc1OC | > 4 | > 4 | > 4 | 14.2 |  |  |  |  |  | 
COc1ccc(C(=O)c2sc3nc(-c4ccncc4)ccc3c2N)cc1OC | > 4 | 4 | > 4 | 17.1 |  |  |  |  |  | 
N#Cc1cc2c(N)c(C(=O)c3ccc(Cl)cc3)sc2nc1N | > 4 | > 4 | > 4 | 0.5 | Active | Active |  |  |  | 
Cc1ccc(C(=O)c2sc3nc(C)ccc3c2N)cc1 | > 10 | 1 | 4 |  |  |  | Active |  |  | 
Nc1c(C(=O)Nc2ccccc2)sc2nc3c(cc12)CCCC3 | 0.2 | 0.01 | 0.05 |  |  |  |  |  |  | 
COc1ccc(C(=O)c2sc3nc4c(c(-c5ccccc5)c3c2N)CCCC4)cc1OC | > 4 | > 4 | > 4 |  | Active | Active |  |  |  | 
Nc1c(C(=O)c2ccc(Cl)cc2)sc2nc(-c3cccs3)ccc12 | > 4 | > 4 | > 4 |  |  |  |  | Toxic | Toxic | 
COc1ccc(C(=O)c2sc3nc(-c4cccs4)ccc3c2N)cc1OC | > 4 | 4 | > 4 | 52.6 |  |  |  | Toxic | Toxic | 6.31
Nc1c(C(=O)c2ccc3c(c2)OCO3)sc2nc3c(cc12)CCCC3 | > 5 | 0.025 | 0.5 |  |  |  | Active |  |  | 
Nc1c(C(=O)c2ccccc2)sc2nc3c(cc12)N1CCC3CC1 | > 4 | > 4 | > 4 | 7.3 |  |  |  |  |  | 
Cc1ccc2c(N)c(C(=O)c3ccc(Cl)cc3)sc2n1 | > 4 | 0.5 | > 4 | 18.4 |  |  |  |  |  | 
Nc1c(C(=O)c2ccc(Cl)cc2)sc2nc3c(cc12)CCCC3 | > 4 | 0.5 | > 4 | 7.8 |  |  |  |  |  | 
Nc1c(C(=O)c2ccc(Br)cc2)sc2nc3c(cc12)CCCC3 | > 4 | 0.5 | > 4 | 8.1 |  |  |  |  |  | 
COc1ccc(C(=O)c2sc3nc4c(c(-c5ccncc5)c3c2N)CCCC4)cc1OC | > 4 | > 4 | > 4 |  | Active | Active |  |  |  | 
COc1ccc(C(=O)c2sc3nc4c(cc3c2N)N2CCC4CC2)cc1OC | > 4 | > 4 | > 4 | 11.7 | Active | Active |  |  |  | 
COc1ccc(C(=O)c2cc(OC)c(OC)c(OC)c2)cc1O [PHENSTATIN] | 0.5 | 0.01 | 0.05 |  |  |  |  |  |  | 0.06
COC(=O)Nc1nc2cc(C(=O)c3cccs3)ccc2[nH]1 [NOCODAZOLE] | 0.1 | 0.005 | 0.001 |  |  |  |  |  |  | 0.0389
Cc1cc(C)c2c(N)c(C(=O)c3ccc4c(c3)OCCO4)sc2n1 | > 4 | 1 | > 4 | 2 |  |  |  |  |  | 
Nc1c(C(=O)c2ccc3c(c2)OCO3)sc2nc(-c3ccncc3)ccc12 | > 4 | > 4 | > 4 |  | Active | Active |  |  |  | 

Compound | EC (Paracentrotus lividus [1]) [µM] | EC (Paracentrotus lividus [2]) [µM] | EC (Paracentrotus lividus [3]) [µM] | inhibition of growth at 10 µM [4] [%] | Activity (Paracentrotus lividus [5]) | Activity (Paracentrotus lividus [6]) | Activity (Paracentrotus lividus [7]) | Activity [8] | Activity [9] | GI50 [10] [µM]
Nc1c(C(=O)Nc2ccccc2)sc2nc3c(cc12)CCCCC3 | 0.2 | 0.01 | 0.04 |  |  |  |  |  |  | 
COc1ccc(C(=O)c2sc3nc(N)c(C#N)cc3c2N)cc1OC | > 4 | 4 | > 4 | 4.6 |  |  |  |  |  | 
Cc1cc(C)c2c(N)c(C(=O)c3ccc(Br)cc3)sc2n1 | > 4 | > 4 | > 4 |  |  |  |  |  |  | 
Nc1c(C(=O)c2ccc(Br)cc2)sc2nc3c(cc12)CCC3 | > 4 | 1 | > 4 | 19.3 |  |  |  |  |  | 
COc1ccc(C(=O)c2sc3nc4c(cc3c2N)CCCC4)cc1OC | > 5 | 0.5 | 4 | 60.5 |  |  | Active |  |  | 3.24
Nc1c(C(=O)Nc2cccc(C(F)(F)F)c2)sc2nc3c(cc12)CCCCC3 | > 4 | > 4 | > 4 |  |  |  |  |  |  | 
COc1ccc(C(=O)c2sc3nc(-c4cccs4)ccc3c2N)cc1 | > 4 | > 4 | > 4 |  |  |  |  | Toxic | Toxic | 
COc1ccc(C(=O)c2sc3nc4c(cc3c2N)N2CCC4CC2)cc1 | > 4 | > 4 | > 4 | 11.5 | Active | Active |  |  |  | 
Nc1c(C(=O)c2ccc3c(c2)OCO3)sc2nc3c(c(C(F)(F)F)c12)CCCC3 | > 4 | > 4 | > 4 |  | Active | Active |  |  |  | 
N#Cc1cc2c(N)c(C(=O)c3ccc(F)cc3)sc2nc1N | > 4 | 4 | > 4 |  |  |  |  |  |  | 
COc1ccc(C(=O)c2sc3nc4c(cc3c2N)CCCC4)cc1 | > 5 | 0.5 | > 4 |  |  |  |  |  |  | 
CN1CCc2nc3sc(C(=O)c4ccccc4)c(N)c3cc2C1 | > 4 | 4 | > 4 | 13.3 | Active | Active |  |  |  | 
Cc1ccc(C(=O)c2sc3nc4c(cc3c2N)CCC4)cc1 | > 4 | 0.2 | > 4 |  |  |  |  |  |  | 
Cc1cccc(NC(=O)c2sc3nc4c(cc3c2N)CCC4)c1C | 5 | 0.05 | 0.5 |  |  |  |  |  |  | 
COc1ccc(C(=O)c2sc3nc(-c4ccccc4OC)ccc3c2N)cc1OC |  |  |  | 43.5 |  |  |  |  |  | 7.94
Cc1ccc(C(=O)c2sc3nc4c(cc3c2N)CCCC4)c(C)c1 | > 5 | 0.05 | 0.2 | 78.9 |  |  | Active |  |  | 0.28
COc1ccccc1-c1ccc2c(N)c(C(=O)c3ccc4c(c3)OCO4)sc2n1 | > 4 | > 4 | > 4 | 37.4 | Active | Active |  |  |  | 5.13
Cc1cccc(NC(=O)c2sc3nc4c(cc3c2N)CCCC4)c1C | 0.5 | 0.01 | 0.1 |  |  |  |  |  |  | 
Nc1c(C(=O)c2ccc(F)cc2)sc2nc3c(cc12)CCCC3 | > 4 | 0.2 | > 4 | 26.7 |  |  |  |  |  | 
Cc1ccc(C(=O)c2sc3nc4c(cc3c2N)CCCC4)cc1 | > 4 | 0.02 | 2 | 16.4 |  |  | Active |  |  | 

— ChEMBL document CHEMBL3872268, “3-Amino-thieno[2,3-b]pyridines as microtubule-destabilising agents: Molecular modelling and biological evaluation in the sea urchin embryo and human cancer cells” (Bioorg Med Chem, 2017)
